Laboratory results reported in ChEMBL document CHEMBL5058577, “EUbOPEN Chemogenomics Library 2 (Multiplex)” (2022).

System: U2OS
Test: Multiplex assay against U2OS
Type: toxicity, cell-based
Conditions: human
In short: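 Phenotypes for tubulin, mitochondrial mass and membrane permeability are expressed as per cents of healthy-nucleus cells. Cells were stained live at seeding with Hoechst33342, BioTracker Green Microtubule Cytoskeleton Dye, MitoTracker Red and Annexin V Alexa Fluor 680, then imaged after compound addition on a CQ1 microscope at 37°C and 5% CO2. Machine-learning gating in CellPathfinder separated Hoechst high-intensity objects from normal cells, divided normal cells by nuclear state (healthy, pyknosed, fragmented) and divided pyknosed cells into mitotic or apoptotic.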

[1] = 12 h, 1 µM, compound concentration 1 uM, replicate 1
[2] = 12 h, 1 µM, compound concentration 1 uM, replicate 2
[3] = 12 h, 10 µM, compound concentration 10 uM, replicate 1
[4] = 12 h, 10 µM, compound concentration 10 uM, replicate 2
[5] = 24 h, 1 µM, compound concentration 1 uM, replicate 1
[6] = 24 h, 1 µM, compound concentration 1 uM, replicate 2
[7] = 24 h, 10 µM, compound concentration 10 uM, replicate 1
[8] = 24 h, 10 µM, compound concentration 10 uM, replicate 2
[9] = 48 h, 1 µM, compound concentration 1 uM, replicate 1
[10] = 48 h, 1 µM, compound concentration 1 uM, replicate 2
[11] = 48 h, 10 µM, compound concentration 10 uM, replicate 1
[12] = 48 h, 10 µM, compound concentration 10 uM, replicate 2

## COC(c1ccccc1)(c1ccccc1)[C@H](Oc1nc(C)cc(C)n1)C(=O)O [AMBRISENTAN]
[1]
  Population Apoptotic (%): 95%
  Population Fragmented Nuclei (%): 26%
  Population Healthy Nuclei (%): 62%
  Population Hoechst High Intensity Objects (%): 2%
  Population Membrane Permeable-Phenotype (%): 3%
  Population Mitochondria Different-Phenotype (%): 0%
  Population Mitotic Cells (%): 4%
  Population Normal (%): 97%
  Population Pyknosed Nuclei (%): 10%
  Population Tubulin-Different-Phenotype (%): 1%
  Total Cell Count: 209
[2]
  Population Apoptotic (%): 100%
  Population Fragmented Nuclei (%): 21%
  Population Healthy Nuclei (%): 72%
  Population Membrane Permeable-Phenotype (%): 8%
  Population Mitochondria Different-Phenotype (%): 3%
  Population Mitotic Cells (%): 0%
  Population Pyknosed Nuclei (%): 5%
  Total Cell Count: 87
[3]
  Population Apoptotic (%): 61%
  Population Fragmented Nuclei (%): 28%
  Population Healthy Nuclei (%): 63%
  Population Hoechst High Intensity Objects (%): 2%
  Population Membrane Permeable-Phenotype (%): 4%
  Population Mitochondria Different-Phenotype (%): 2%
  Population Mitotic Cells (%): 38%
  Population Normal (%): 97%
  Population Pyknosed Nuclei (%): 7%
  Population Tubulin-Different-Phenotype (%): 1%
  Total Cell Count: 232
[4]
  Population Apoptotic (%): 100%
  Population Fragmented Nuclei (%): 19%
  Population Healthy Nuclei (%): 72%
  Population Hoechst High Intensity Objects (%): 0%
  Population Mitochondria Different-Phenotype (%): 0%
  Population Mitotic Cells (%): 0%
  Population Normal (%): 99%
  Population Tubulin-Different-Phenotype (%): 0%
  Total Cell Count: 104
[5]
  Population Apoptotic (%): 95%
  Population Fragmented Nuclei (%): 27%
  Population Healthy Nuclei (%): 63%
  Population Hoechst High Intensity Objects (%): 0%
  Population Membrane Permeable-Phenotype (%): 4%
  Population Mitochondria Different-Phenotype (%): 1%
  Population Mitotic Cells (%): 4%
  Population Normal (%): 99%
  Population Pyknosed Nuclei (%): 8%
  Population Tubulin-Different-Phenotype (%): 1%
  Total Cell Count: 248
[6]
  Population Apoptotic (%): 100%
  Population Fragmented Nuclei (%): 23%
  Population Healthy Nuclei (%): 66%
  Population Membrane Permeable-Phenotype (%): 1%
  Population Mitochondria Different-Phenotype (%): 2%
  Population Mitotic Cells (%): 0%
  Population Pyknosed Nuclei (%): 10%
  Total Cell Count: 111
[7]
  Population Apoptotic (%): 84%
  Population Fragmented Nuclei (%): 25%
  Population Healthy Nuclei (%): 65%
  Population Hoechst High Intensity Objects (%): 1%
  Population Membrane Permeable-Phenotype (%): 7%
  Population Mitochondria Different-Phenotype (%): 2%
  Population Mitotic Cells (%): 16%
  Population Normal (%): 98%
  Population Pyknosed Nuclei (%): 9%
  Population Tubulin-Different-Phenotype (%): 3%
  Total Cell Count: 273
[8]
  Population Apoptotic (%): 80%
  Population Fragmented Nuclei (%): 13%
  Population Healthy Nuclei (%): 77%
  Population Hoechst High Intensity Objects (%): 0%
  Population Mitotic Cells (%): 20%
  Population Normal (%): 100%
  Population Pyknosed Nuclei (%): 8%
  Population Tubulin-Different-Phenotype (%): 5%
  Total Cell Count: 115
[9]
  Population Apoptotic (%): 89%
  Population Fragmented Nuclei (%): 17%
  Population Healthy Nuclei (%): 70%
  Population Hoechst High Intensity Objects (%): 2%
  Population Membrane Permeable-Phenotype (%): 2%
  Population Mitochondria Different-Phenotype (%): 1%
  Population Mitotic Cells (%): 10%
  Population Normal (%): 97%
  Population Pyknosed Nuclei (%): 11%
  Population Tubulin-Different-Phenotype (%): 0%
  Total Cell Count: 333
[10]
  Population Apoptotic (%): 93%
  Population Healthy Nuclei (%): 72%
  Population Membrane Permeable-Phenotype (%): 0%
  Population Mitotic Cells (%): 6%
  Population Pyknosed Nuclei (%): 10%
  Total Cell Count: 151
[11]
  Population Apoptotic (%): 87%
  Population Fragmented Nuclei (%): 21%
  Population Healthy Nuclei (%): 68%
  Population Hoechst High Intensity Objects (%): 3%
  Population Membrane Permeable-Phenotype (%): 4%
  Population Mitochondria Different-Phenotype (%): 2%
  Population Mitotic Cells (%): 12%
  Population Normal (%): 96%
  Population Pyknosed Nuclei (%): 10%
  Population Tubulin-Different-Phenotype (%): 3%
  Total Cell Count: 388
[12]
  Population Apoptotic (%): 81%
  Population Fragmented Nuclei (%): 13%
  Population Healthy Nuclei (%): 79%
  Population Hoechst High Intensity Objects (%): 0%
  Population Membrane Permeable-Phenotype (%): 2%
  Population Mitochondria Different-Phenotype (%): 0%
  Population Mitotic Cells (%): 18%
  Population Normal (%): 100%
  Population Pyknosed Nuclei (%): 6%
  Population Tubulin-Different-Phenotype (%): 2%
  Total Cell Count: 174

## CSc1nc(NC2CCCC2)c([N+](=O)[O-])c(NC2CCCC2)n1 [GS-39783]
[1]
  Population Apoptotic (%): 82%
  Population Fragmented Nuclei (%): 25%
  Population Healthy Nuclei (%): 66%
  Population Hoechst High Intensity Objects (%): 2%
  Population Membrane Permeable-Phenotype (%): 4%
  Population Mitochondria Different-Phenotype (%): 3%
  Population Mitotic Cells (%): 17%
  Population Normal (%): 97%
  Population Pyknosed Nuclei (%): 8%
  Population Tubulin-Different-Phenotype (%): 1%
  Total Cell Count: 209
[2]
  Population Apoptotic (%): 80%
  Population Fragmented Nuclei (%): 18%
  Population Healthy Nuclei (%): 76%
  Population Hoechst High Intensity Objects (%): 3%
  Population Mitochondria Different-Phenotype (%): 0%
  Population Mitotic Cells (%): 20%
  Population Normal (%): 96%
  Population Pyknosed Nuclei (%): 5%
  Total Cell Count: 96
[3]
  Population Apoptotic (%): 88%
  Population Fragmented Nuclei (%): 30%
  Population Healthy Nuclei (%): 63%
  Population Hoechst High Intensity Objects (%): 3%
  Population Membrane Permeable-Phenotype (%): 9%
  Population Mitochondria Different-Phenotype (%): 5%
  Population Mitotic Cells (%): 11%
  Population Normal (%): 96%
  Population Pyknosed Nuclei (%): 5%
  Population Tubulin-Different-Phenotype (%): 4%
  Total Cell Count: 322
[4]
  Population Apoptotic (%): 100%
  Population Fragmented Nuclei (%): 19%
  Population Healthy Nuclei (%): 75%
  Population Hoechst High Intensity Objects (%): 1%
  Population Mitochondria Different-Phenotype (%): 0%
  Population Mitotic Cells (%): 0%
  Population Normal (%): 98%
  Population Pyknosed Nuclei (%): 4%
  Population Tubulin-Different-Phenotype (%): 6%
  Total Cell Count: 145
[5]
  Population Apoptotic (%): 87%
  Population Fragmented Nuclei (%): 22%
  Population Healthy Nuclei (%): 64%
  Population Hoechst High Intensity Objects (%): 2%
  Population Membrane Permeable-Phenotype (%): 2%
  Population Mitochondria Different-Phenotype (%): 1%
  Population Mitotic Cells (%): 12%
  Population Normal (%): 97%
  Population Pyknosed Nuclei (%): 12%
  Population Tubulin-Different-Phenotype (%): 1%
  Total Cell Count: 269
[6]
  Population Apoptotic (%): 84%
  Population Fragmented Nuclei (%): 20%
  Population Healthy Nuclei (%): 68%
  Population Hoechst High Intensity Objects (%): 1%
  Population Membrane Permeable-Phenotype (%): 1%
  Population Mitotic Cells (%): 15%
  Population Normal (%): 98%
  Population Pyknosed Nuclei (%): 11%
  Population Tubulin-Different-Phenotype (%): 0%
  Total Cell Count: 119
[7]
  Population Apoptotic (%): 85%
  Population Fragmented Nuclei (%): 26%
  Population Healthy Nuclei (%): 66%
  Population Hoechst High Intensity Objects (%): 2%
  Population Membrane Permeable-Phenotype (%): 6%
  Population Mitochondria Different-Phenotype (%): 6%
  Population Mitotic Cells (%): 14%
  Population Normal (%): 97%
  Population Pyknosed Nuclei (%): 6%
  Population Tubulin-Different-Phenotype (%): 4%
  Total Cell Count: 341
[8]
  Population Apoptotic (%): 88%
  Population Fragmented Nuclei (%): 18%
  Population Healthy Nuclei (%): 75%
  Population Hoechst High Intensity Objects (%): 3%
  Population Membrane Permeable-Phenotype (%): 9%
  Population Mitochondria Different-Phenotype (%): 2%
  Population Mitotic Cells (%): 11%
  Population Normal (%): 96%
  Population Pyknosed Nuclei (%): 5%
  Population Tubulin-Different-Phenotype (%): 5%
  Total Cell Count: 164
[9]
  Population Apoptotic (%): 88%
  Population Fragmented Nuclei (%): 18%
  Population Healthy Nuclei (%): 70%
  Population Hoechst High Intensity Objects (%): 1%
  Population Membrane Permeable-Phenotype (%): 3%
  Population Mitochondria Different-Phenotype (%): 1%
  Population Mitotic Cells (%): 11%
  Population Normal (%): 98%
  Population Pyknosed Nuclei (%): 11%
  Population Tubulin-Different-Phenotype (%): 1%
  Total Cell Count: 382
[10]
  Population Apoptotic (%): 92%
  Population Fragmented Nuclei (%): 21%
  Population Healthy Nuclei (%): 71%
  Population Hoechst High Intensity Objects (%): 0%
  Population Mitotic Cells (%): 7%
  Population Normal (%): 100%
  Population Pyknosed Nuclei (%): 7%
  Population Tubulin-Different-Phenotype (%): 3%
  Total Cell Count: 185
[11]
  Population Apoptotic (%): 89%
  Population Fragmented Nuclei (%): 23%
  Population Healthy Nuclei (%): 67%
  Population Hoechst High Intensity Objects (%): 2%
  Population Membrane Permeable-Phenotype (%): 5%
  Population Mitochondria Different-Phenotype (%): 1%
  Population Mitotic Cells (%): 10%
  Population Normal (%): 97%
  Population Pyknosed Nuclei (%): 8%
  Population Tubulin-Different-Phenotype (%): 2%
  Total Cell Count: 462
[12]
  Population Apoptotic (%): 85%
  Population Fragmented Nuclei (%): 12%
  Population Healthy Nuclei (%): 81%
  Population Hoechst High Intensity Objects (%): 0%
  Population Membrane Permeable-Phenotype (%): 4%
  Population Mitochondria Different-Phenotype (%): 3%
  Population Mitotic Cells (%): 14%
  Population Normal (%): 99%
  Population Pyknosed Nuclei (%): 6%
  Population Tubulin-Different-Phenotype (%): 3%
  Total Cell Count: 231
